Tests used:
[1] = Biodistribution in tumor of Fischer 344 rat bearing rat 9L cells at 20 uCi, iv after 30 mins; assay type: ADME, organism-based, Neoplasm; conditions: in vivo, 0.5 h
Outline: (§1)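 Male Fischer 344 rats (200–250 g) carrying intracranial 9L gliosarcoma (5×10^4 cells implanted stereotactically, 10–12 days growth), under ketamine:xylazine anaesthesia. About 20 μCi tracer in 0.5 mL sterile saline given via tail-vein catheter. Groups of 4–5 were killed by intracardiac KCl at 15 (NMeFAMP only), 30, 60 or 120 min. Tissues were weighed and gamma-counted, decay-corrected, and reported as %ID/g, mean ± SD.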

[2] = Ratio of drug level from tumor to brain of Fischer 344 rat bearing rat 9L cells at 20 uCi, iv after 120 mins; assay type: ADME, organism-based; conditions: in vivo, 2 h
Blood [3] = experiment: Biodistribution in blood of Fischer 344 rat bearing rat 9L cells at 20 uCi, iv after 30 mins; assay type: ADME, organism-based; conditions: in vivo, 0.5 h; outline: as §1
Blood [4] = experiment: Biodistribution in blood of Fischer 344 rat bearing rat 9L cells at 20 uCi, iv after 60 mins; assay type: ADME, organism-based; conditions: in vivo, 1 h; outline: as §1
Blood [5] = experiment: Biodistribution in blood of Fischer 344 rat bearing rat 9L cells at 20 uCi, iv after 120 mins; assay type: ADME, organism-based; conditions: in vivo, 2 h; outline: as §1
Heart [6] = experiment: Biodistribution in heart of Fischer 344 rat bearing rat 9L cells at 20 uCi, iv after 30 mins; assay type: ADME, organism-based; conditions: in vivo, 0.5 h; outline: as §1
Heart [7] = experiment: Biodistribution in heart of Fischer 344 rat bearing rat 9L cells at 20 uCi, iv after 60 mins; assay type: ADME, organism-based; conditions: in vivo, 1 h; outline: as §1
Heart [8] = experiment: Biodistribution in heart of Fischer 344 rat bearing rat 9L cells at 20 uCi, iv after 120 mins; assay type: ADME, organism-based; conditions: in vivo, 2 h; outline: as §1
Lung [9] = experiment: Biodistribution in lung of Fischer 344 rat bearing rat 9L cells at 20 uCi, iv after 30 mins; assay type: ADME, organism-based; conditions: in vivo, 0.5 h; outline: as §1
Lung [10] = experiment: Biodistribution in lung of Fischer 344 rat bearing rat 9L cells at 20 uCi, iv after 60 mins; assay type: ADME, organism-based; conditions: in vivo, 1 h; outline: as §1
Lung [11] = experiment: Biodistribution in lung of Fischer 344 rat bearing rat 9L cells at 20 uCi, iv after 120 mins; assay type: ADME, organism-based; conditions: in vivo, 2 h; outline: as §1
Liver [12] = experiment: Biodistribution in liver of Fischer 344 rat bearing rat 9L cells at 20 uCi, iv after 30 mins; assay type: ADME, organism-based; conditions: in vivo, 0.5 h; outline: as §1
Liver [13] = experiment: Biodistribution in liver of Fischer 344 rat bearing rat 9L cells at 20 uCi, iv after 60 mins; assay type: ADME, organism-based; conditions: in vivo, 1 h; outline: as §1
Liver [14] = experiment: Biodistribution in liver of Fischer 344 rat bearing rat 9L cells at 20 uCi, iv after 120 mins; assay type: ADME, organism-based; conditions: in vivo, 2 h; outline: as §1
Pancreas [15] = experiment: Biodistribution in pancreas of Fischer 344 rat bearing rat 9L cells at 20 uCi, iv after 30 mins; assay type: ADME, organism-based; conditions: in vivo, 0.5 h; outline: as §1
Pancreas [16] = experiment: Biodistribution in pancreas of Fischer 344 rat bearing rat 9L cells at 20 uCi, iv after 60 mins; assay type: ADME, organism-based; conditions: in vivo, 1 h; outline: as §1
Pancreas [17] = experiment: Biodistribution in pancreas of Fischer 344 rat bearing rat 9L cells at 20 uCi, iv after 120 mins; assay type: ADME, organism-based; conditions: in vivo, 2 h; outline: as §1
Spleen [18] = experiment: Biodistribution in spleen of Fischer 344 rat bearing rat 9L cells at 20 uCi, iv after 30 mins; assay type: ADME, organism-based; conditions: in vivo, 0.5 h; outline: as §1
Spleen [19] = experiment: Biodistribution in spleen of Fischer 344 rat bearing rat 9L cells at 20 uCi, iv after 60 mins; assay type: ADME, organism-based; conditions: in vivo, 1 h; outline: as §1
Spleen [20] = experiment: Biodistribution in spleen of Fischer 344 rat bearing rat 9L cells at 20 uCi, iv after 120 mins; assay type: ADME, organism-based; conditions: in vivo, 2 h; outline: as §1
Kidney [21] = experiment: Biodistribution in kidney of Fischer 344 rat bearing rat 9L cells at 20 uCi, iv after 30 mins; assay type: ADME, organism-based; conditions: in vivo, 0.5 h; outline: as §1
Kidney [22] = experiment: Biodistribution in kidney of Fischer 344 rat bearing rat 9L cells at 20 uCi, iv after 60 mins; assay type: ADME, organism-based; conditions: in vivo, 1 h; outline: as §1
Kidney [23] = experiment: Biodistribution in kidney of Fischer 344 rat bearing rat 9L cells at 20 uCi, iv after 120 mins; assay type: ADME, organism-based; conditions: in vivo, 2 h; outline: as §1
Muscle tissue [24] = experiment: Biodistribution in muscle of Fischer 344 rat bearing rat 9L cells at 20 uCi, iv after 30 mins; assay type: ADME, organism-based; conditions: in vivo, 0.5 h; outline: as §1
Muscle tissue [25] = experiment: Biodistribution in muscle of Fischer 344 rat bearing rat 9L cells at 20 uCi, iv after 60 mins; assay type: ADME, organism-based; conditions: in vivo, 1 h; outline: as §1
Muscle tissue [26] = experiment: Biodistribution in muscle of Fischer 344 rat bearing rat 9L cells at 20 uCi, iv after 120 mins; assay type: ADME, organism-based; conditions: in vivo, 2 h; outline: as §1
Bone [27] = experiment: Biodistribution in bone of Fischer 344 rat bearing rat 9L cells at 20 uCi, iv after 30 mins; assay type: ADME, organism-based, Bone element; conditions: in vivo, 0.5 h; outline: as §1
Bone [28] = experiment: Biodistribution in bone of Fischer 344 rat bearing rat 9L cells at 20 uCi, iv after 60 mins; assay type: ADME, organism-based, Bone element; conditions: in vivo, 1 h; outline: as §1
Bone [29] = experiment: Biodistribution in bone of Fischer 344 rat bearing rat 9L cells at 20 uCi, iv after 120 mins; assay type: ADME, organism-based, Bone element; conditions: in vivo, 2 h; outline: as §1
[30] = Biodistribution in testis of Fischer 344 rat bearing rat 9L cells at 20 uCi, iv after 30 mins; assay type: ADME, organism-based; conditions: in vivo, 0.5 h; outline: as §1
[31] = Biodistribution in testis of Fischer 344 rat bearing rat 9L cells at 20 uCi, iv after 60 mins; assay type: ADME, organism-based; conditions: in vivo, 1 h; outline: as §1
[32] = Biodistribution in testis of Fischer 344 rat bearing rat 9L cells at 20 uCi, iv after 120 mins; assay type: ADME, organism-based; conditions: in vivo, 2 h; outline: as §1
[33] = rat, in vivo, iv, 1 h
[34] = rat, in vivo, iv, 1 h; remark: listed apart in the source
Brain = experiment: Biodistribution in brain of Fischer 344 rat bearing rat 9L cells at 20 uCi, iv after 30 mins; conditions: in vivo, 0.5 h
[35] = Biodistribution in tumor of Fischer 344 rat bearing rat 9L cells at 20 uCi, iv after 30 mins; conditions: in vivo, 0.5 h
[36] = Ratio of drug level from tumor to brain of Fischer 344 rat bearing rat 9L cells at 20 uCi, iv after 60 mins; conditions: in vivo, 1 h
9L [37] = experiment: Cellular uptake in rat 9L cells at 5 uCi measured […] by gamma counting; assay type: ADME, cell-based
Outline: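 9L rat gliosarcoma cells, grown in DMEM with 10% FCS, were trypsinised and washed in HBSS. About 5×10^5 cells were exposed to 5 μCi tracer in amino-acid-free HBSS for 30 min at 37 °C, 5% CO2, then centrifuged and rinsed twice with ice-cold HBSS. Cells were gamma-counted and decay-corrected, with uptake reported as % of initial dose per 5×10^5 cells ± SD, n=3.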

9L [38] = experiment: Cellular uptake in rat 9L cells at 5 uCi measured […] by gamma counting in presence of system L transport inhibitor BCH; assay type: ADME, cell-based
Outline: (§2)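 9L rat gliosarcoma cells (DMEM, 10% FCS, 37 °C, 5% CO2) were trypsinised and washed in HBSS. About 5×10^5 cells took up 5 μCi tracer for 30 min in 0.1 mL amino acid-free HBSS, with inhibitor at 10 mM final (ACS: 3.3 mM each of alanine, cysteine, serine). Cells were spun and rinsed twice with ice-cold HBSS, then gamma counted with decay correction. Triplicates; uptake is % ID per 5×10^5 cells.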

9L [39] = experiment: Cellular uptake in rat 9L cells assessed as inhibition of uptake at 5 uCi measured […] by gamma counting in presence of system L transport inhibitor BCH relative to control; assay type: ADME, cell-based; parameters: scale not given: the % may be the effect or the level left
Outline: (§3)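 9L rat gliosarcoma cells, grown in DMEM with 10% FCS, were trypsinised and washed in HBSS. About 5×10^5 cells were incubated with 5 μCi tracer in amino-acid-free HBSS for 30 min at 37 °C, with or without 10 mM final BCH, MeAIB or ACS (3.3 mM each Ala/Cys/Ser). Cells were washed cold, gamma-counted and decay-corrected. Inhibition is percent of control; triplicates, one-way ANOVA.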

9L [40] = experiment: Cellular uptake in rat 9L cells at 5 uCi measured […] by gamma counting in presence of system A transport inhibitor MeAIB; assay type: ADME, cell-based; outline: as §2
9L [41] = experiment: Cellular uptake in rat 9L cells assessed as inhibition of uptake at 5 uCi measured […] by gamma counting in presence of system A transport inhibitor MeAIB relative to control; assay type: ADME, cell-based; parameters: scale not given: the % may be the effect or the level left; outline: as §3
9L [42] = experiment: Cellular uptake in rat 9L cells assessed as inhibition of uptake at 5 uCi measured […] by gamma counting in presence of system ASC transport inhibitor ACS relative to control; assay type: ADME, cell-based; parameters: scale not given: the % may be the effect or the level left; outline: as §3
9L [43] = experiment: Cellular uptake in rat 9L cells at 5 uCi measured per 0.5 million cells by gamma counting in presence of system ASC transport inhibitor ACS

`C[C@](N)(C[18F])C(=O)O.Cl` gave a Ratio [1] of 38.2, a Ratio [2] of 27.5 and a Drug uptake (Blood [3]) of 0.28 % ID/g. For the same compound, the Drug uptake (Blood [4]) was 0.25 % ID/g, the Drug uptake (Blood [5]) was 0.16 % ID/g and the Drug uptake (Heart [6]) was 0.32 % ID/g. For the same compound, the Drug uptake (Heart [7]) was 0.34 % ID/g, the Drug uptake (Heart [8]) was 0.23 % ID/g and the Drug uptake (Lung [9]) was 0.37 % ID/g. For the same compound, the Drug uptake (Lung [10]) was 0.4 % ID/g, the Drug uptake (Lung [11]) was 0.23 % ID/g and the Drug uptake (Liver [12]) was 0.6 % ID/g. The Drug uptake (Liver [13]) was 0.65 % ID/g, the Drug uptake (Liver [14]) was 0.32 % ID/g and the Drug uptake (Pancreas [15]) was 2.96 % ID/g. The Drug uptake (Pancreas [16]) was 2.05 % ID/g, the Drug uptake (Pancreas [17]) was 1.17 % ID/g and the Drug uptake (Spleen [18]) was 0.72 % ID/g. It also gave a Drug uptake (Spleen [19]) of 0.71 % ID/g, a Drug uptake (Spleen [20]) of 0.39 % ID/g and a Drug uptake (Kidney [21]) of 3.47 % ID/g. For the same compound, the Drug uptake (Kidney [22]) was 2.96 % ID/g, the Drug uptake (Kidney [23]) was 2.09 % ID/g and the Drug uptake (Muscle tissue [24]) was 0.32 % ID/g. For the same compound, the Drug uptake (Muscle tissue [25]) was 0.52 % ID/g, the Drug uptake (Muscle tissue [26]) was 0.36 % ID/g and the Drug uptake (Bone [27]) was 0.23 % ID/g. The Drug uptake (Bone [28]) was 0.36 % ID/g, the Drug uptake (Bone [29]) was 0.26 % ID/g and the Drug uptake [30] was 0.15 % ID/g. The Drug uptake [31] was 0.17 % ID/g, the Drug uptake [32] was 0.16 % ID/g and the Drug uptake [33] was 0.1 % ID/g. For the same compound, the Drug uptake [34] was 2.82 % ID/g, the Drug uptake (Brain) was 0.06 % ID/g and the Drug uptake [35] was 2.46 % ID/g. For the same compound, the Ratio [36] was 28.6.

For `N[C@]1(C(=O)O)C[C@@H]([18F])C1` [FLUCICLOVINE F18], the Drug uptake [33] was 0.26 % ID/g.

`C[C@@](N)(CF)C(=O)O.Cl` gave a Drug uptake (9L [37]) of 4.77 %ID, a Drug uptake (9L [38]) of 1.21 %ID and an Activity (9L [39]) of 75%. For the same compound, the Drug uptake (9L [40]) was 3.29 %ID, the Activity (9L [41]) was 31% and the Activity (9L [42]) was 72%. The Drug uptake (9L [43]) was 1.33 %ID.

`CN[C@@](C)(CF)C(=O)O.Cl` gave a Drug uptake (9L [37]) of 7.08 %ID, a Drug uptake (9L [38]) of 3.26 %ID and an Activity (9L [39]) of 54%. The Drug uptake (9L [40]) was 0.6 %ID, the Activity (9L [41]) was 92% and the Activity (9L [42]) was 89%. For the same compound, the Drug uptake (9L [43]) was 0.75 %ID.

Reference: ChEMBL document CHEMBL1154842, “Synthesis, radiolabeling, and biological evaluation of (R)- and (S)-2-amino-3-[(18)F]fluoro-2-methylpropanoic acid (FAMP) and (R)- and (S)-3-[(18)F]fluoro-2-methyl-2-N-(methylamino)propanoic acid (NMeFAMP) as potential PET radioligands for imaging brain tumors” (J Med Chem, 2010)
